DSG3 Ab inh: blocks pemphigus antibody binding to human desmoglein-3; hit rate 0.48% among 310,000; P32926; DSG3-coupled beads, scFv-anti-DSG3-GFP binding, flow cytometry; hits give low values; binding (percent of control), % at 10 µM;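 active means binding more than 3 SD below its plate's average and above zero; inconclusive means below that plate limit but binding exactly zero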;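 further: hits lower antibody fragment binding to DSG3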
p-CIP stab down: lowers stability of the mouse p/CIP coactivator protein. Q05BA5. F442A p/CIP-EGFP cells, EGFP fluorescence, 16 h. decrease of EGFP signal, % at 10 µM. hit rate 0.01% among 290,000;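 active means EGFP signal decrease of at least 30% at 10 µM or well 3 SD below plate mean, unless failing retest; inactive means the rest, including hits failing retest or dose response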
T cell HTS: modulates CD8 T cell binding to vesicles; 2C CD8+ T cell-vesicle binding, flow cytometry; hits give low values; response (vesicle binding), % at 7 µM; hit rate 0.068% among 330,000; AID 2052;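 active means response, share of CD8 T cells binding vesicles, and their 90th percentile fluorescence all below set limits, cut at about 80% in these data, passing the limit was not always enough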;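 further: values below 100% mean blocked vesicle binding to the CD8+ T cells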
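Assay system: 2C TCR transgenic mouse naive CD8+ T cells, MACS-purified | Read-out: CD8+ gate FL2 mean fluorescence as % of same-row positive control | Signal: High-throughput flow cytometry with anti-B7-1 and anti-CD8 staining | Timing: Binding step 1.5 h, 37 °C, antibody labelling 20 min, ice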
CHT PAM: human CHT allosteric activation | AID 488977 | B-score at 10 µM | CHT-expressing cells, membrane potential dye, choline EC20; hits give high values; LV-AA mutant CHT in HEK293 cells | hit rate 0.49% among 310,000 | Q9GZV3;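 active means initial fluorescence not abnormally high and integrated response B-score, plate-corrected, over 3 SD above library mean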
CHT block: human CHT choline transport inhibition; hit rate 0.86% among 310,000; CHT-expressing cells, membrane potential dye, choline response; hits give low values; Q9GZV3; B-score at 10 µM;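 active means B-score over 3 SD under the library average, and starting fluorescence ratio not unusually high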;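 further: choline stimulus applied at its EC90 after an EC20 pre-addition; B-score computed on integrated fluorescence ratio after choline addition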
GPR7 antag: antagonists of human GPR7 (neuropeptides B/W receptor 1) | P48145 | GPR7-expressing cells, fluorescence antagonist assay | AID 1861 | inhibition, % at 4.4 µM | hit rate 1.1% among 290,000; in the data active means inhibition above about 16%, passing the limit was not always enough;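 further: cells stimulated with the agonist NPW; 0% = agonist with vehicle and 100% = vehicle without agonist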
Target sequence (P48145 whole entry, looked up): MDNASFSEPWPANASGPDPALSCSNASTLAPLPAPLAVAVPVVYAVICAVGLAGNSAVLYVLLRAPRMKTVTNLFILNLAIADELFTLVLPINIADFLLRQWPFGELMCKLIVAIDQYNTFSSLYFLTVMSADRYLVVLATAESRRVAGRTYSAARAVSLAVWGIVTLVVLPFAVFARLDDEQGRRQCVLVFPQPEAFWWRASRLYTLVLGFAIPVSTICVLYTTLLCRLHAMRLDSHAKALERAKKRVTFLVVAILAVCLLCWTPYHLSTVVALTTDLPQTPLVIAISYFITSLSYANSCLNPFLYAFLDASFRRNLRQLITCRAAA
CHT activ conf: human CHT activation, confirmatory screen. shares compounds with CHT PAM. CHT-expressing cells, membrane potential dye fluorescence (FDSS); % of choline EC20–EC90 response window; HEK293 expressing CHT LV-AA mutant; choline added at its EC20. activation, % at 10 µM. hit rate 91% among 2,500;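 active means primary screen active, with duplicate mean activation above negative control mean plus 3 SD, cut at about 11% in these data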
HEK293 MP dye: activity in parental HEK293 cells lacking CHT; AID 623908; hit rate 62% among 2,500; ratio readout change at 10 µM, hits read low; shares compounds with CHT PAM; membrane potential dye fluorescence (FDSS); measured after EC20 choline addition;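 active means duplicate-averaged ratio beyond 3 SD from buffer wells, up or down, though filed actives are nearly all decreases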
* hit, by the source's call. Sampled rows, rich in hits. Any-hit rate of the full collection: about 2.3%.

How did COc1c(O)c(=O)n2c3ccccc3c3ccnc1c32 do in these assays?
DSG3 Ab inh: 98; T cell HTS: 546; CHT PAM: inactive; CHT block: inactive; CHT activ conf: 41*; HEK293 MP dye: inactive

What do the screens show for `Cc1ccn2c(Nc3ccccc3C)c(-c3cccnc3)nc2c1`?
DSG3 Ab inh: 100; p-CIP stab down: 8; T cell HTS: 153; CHT PAM: inactive; CHT block: inactive; GPR7 antag: -13; CHT activ conf: 41*; HEK293 MP dye: -49*

What do the screens show for `CNC(=S)N1CCC(C(=O)c2ccc(Cl)cc2)CC1`?
DSG3 Ab inh: 107

What do the screens show for `COc1nc(Nc2nc3ccccc3c(=O)[nH]2)nc2ccc(C)cc12`?
DSG3 Ab inh: 97; p-CIP stab down: -12; T cell HTS: 280; CHT PAM: inactive; CHT block: inactive; GPR7 antag: -4

Results for COc1cccc(NC(=O)CSCc2nc3sc(C)c(C)c3c(=O)[nH]2)c1 ?
DSG3 Ab inh: 98

Results for CN(C)CCNC(=O)c1onc(CSc2ccncc2)c1C(=O)NCCN(C)C ?
DSG3 Ab inh: 99; T cell HTS: 355; CHT PAM: inactive; CHT block: inactive; CHT activ conf: 50*; HEK293 MP dye: -58*

How did CN1C=CC(=O)[C@@H](O)[C@H]1c1ccccc1Br do in these assays?
DSG3 Ab inh: 105

How did CCOC1=C(C#N)CC2(CC1)c1ccccc1-c1ccccc12 do in these assays?
DSG3 Ab inh: 96

What do the screens show for `O=C(NC(=S)NNC(=O)c1ccco1)c1ccc(Br)cc1`?
DSG3 Ab inh: 124; p-CIP stab down: -15; T cell HTS: 721; CHT PAM: inactive; CHT block: inactive; GPR7 antag: -1

What do the screens show for `Cc1cc(=O)oc2cc(OCC(=O)N3CCC(O)CC3)c(Cl)cc12`?
DSG3 Ab inh: 98; p-CIP stab down: 3; T cell HTS: 862; CHT PAM: inactive; CHT block: inactive; GPR7 antag: -3; CHT activ conf: 25*; HEK293 MP dye: -21*

Results for O=C(NC(=S)Nc1ccccc1O)c1ccc(-c2ccc(Cl)cc2)o1 ?
DSG3 Ab inh: 118; p-CIP stab down: -4; T cell HTS: 585; CHT PAM: inactive; CHT block: inactive; GPR7 antag: -6

Results for Cc1ccc(S(=O)(=O)c2cn(C)c3cc(N4CCN(C)CC4)c(F)cc3c2=O)c(C)c1 ?
DSG3 Ab inh: 91; p-CIP stab down: -15; T cell HTS: 253; CHT PAM: 9.1*; CHT block: inactive; GPR7 antag: -9; CHT activ conf: 74*; HEK293 MP dye: -84*

Results for COc1ccc(-c2csc3nc(C)nc(N4CCC(C)CC4)c23)cc1OC ?
DSG3 Ab inh: 113; p-CIP stab down: 2; T cell HTS: 511; CHT PAM: inactive; CHT block: inactive; GPR7 antag: -11; CHT activ conf: 47*; HEK293 MP dye: inactive

Results for C[C@H]1CCC(=O)N([C@H](COc2ccccc2)Cc2ccccc2)CC1 ?
DSG3 Ab inh: 108; p-CIP stab down: -2; T cell HTS: inactive; CHT PAM: 6.3*; CHT block: inactive; GPR7 antag: 14; CHT activ conf: 40*; HEK293 MP dye: inactive

How did COc1cc2c(cc1NC(=O)COCC(=O)O)oc1ccccc12 do in these assays?
DSG3 Ab inh: 102; p-CIP stab down: -14; T cell HTS: 163; CHT PAM: inactive; CHT block: inactive; GPR7 antag: -11; CHT activ conf: 46*; HEK293 MP dye: -45*

Results for CC(Nc1nc(N2CCNCC2)nc2ccccc12)c1ccccc1 (centres undefined) ?
DSG3 Ab inh: 113; p-CIP stab down: -3; T cell HTS: 493; CHT PAM: 7.1*; CHT block: inactive; GPR7 antag: -3; CHT activ conf: 44*; HEK293 MP dye: -52*

What do the screens show for `CCN(C(=O)c1cccc(S(=O)(=O)N(C)C)c1)C12CC3CC(CC(C3)C1)C2`?
DSG3 Ab inh: 95; p-CIP stab down: -8; T cell HTS: 87; CHT PAM: 9.7*; CHT block: inactive; GPR7 antag: 16; CHT activ conf: 14*; HEK293 MP dye: inactive

How did CN1C(=O)CS/C1=N\NC(=O)COc1cccc2cccnc12 do in these assays?
DSG3 Ab inh: 101; p-CIP stab down: 2; T cell HTS: 199; CHT PAM: 6.6*; CHT block: inactive; GPR7 antag: -8; CHT activ conf: 48*; HEK293 MP dye: -56*

What do the screens show for `Nc1ccc(C(=O)OCC(=O)NC(=O)c2ccccc2)cc1[N+](=O)[O-]`?
DSG3 Ab inh: 98; T cell HTS: 739; CHT PAM: inactive; CHT block: inactive

Results for COCCNc1cc(C)c(C#N)c2nc3ccccc3n12 ?
DSG3 Ab inh: 109; p-CIP stab down: 0; T cell HTS: 134; CHT PAM: inactive; CHT block: inactive; GPR7 antag: -3; CHT activ conf: 24*; HEK293 MP dye: -49*

How did Cc1c(C)n(-c2ccccc2)c2ncnc(NCCN(C)C)c12 do in these assays?
DSG3 Ab inh: 107; p-CIP stab down: 3; T cell HTS: 234; CHT PAM: inactive; CHT block: inactive; GPR7 antag: -3; CHT activ conf: 46*; HEK293 MP dye: -42*

How did Cc1cccn2c(=O)c3cc(C(=O)NC4CCCC4)c(=N)n(C4CCCC4)c3nc12 do in these assays?
DSG3 Ab inh: 114; p-CIP stab down: -4; T cell HTS: 0; CHT PAM: inactive; CHT block: inactive; GPR7 antag: 5; CHT activ conf: 34*; HEK293 MP dye: -39*

How did O=C(O)c1cc([N+](=O)[O-])ccc1Oc1ccccc1 do in these assays?
DSG3 Ab inh: 97

What do the screens show for `COc1cccc(C(=O)NNS(=O)(=O)c2ccccc2)c1`?
DSG3 Ab inh: 103

Results for O=C(CSc1ccccc1)N/N=C/c1ccccc1O ?
DSG3 Ab inh: 101; p-CIP stab down: 2; T cell HTS: 285; CHT PAM: inactive; CHT block: inactive; GPR7 antag: -1

From PubChem
